Data: PMC4112157 (Bioorganic & medicinal chemistry, 2014)
“Also recorded” adds a separate entry of the source. Like-named read-outs stand apart in the source and are kept apart here.

Key:
h15-LOX-1 [1] = target: T1, h15-LOX-1 (Homo sapiens, UniProt P16050); assay: Oxo-lipid substrate activity, h15-LOX-1; type: biochemical
T1 sequence (P16050 1-662): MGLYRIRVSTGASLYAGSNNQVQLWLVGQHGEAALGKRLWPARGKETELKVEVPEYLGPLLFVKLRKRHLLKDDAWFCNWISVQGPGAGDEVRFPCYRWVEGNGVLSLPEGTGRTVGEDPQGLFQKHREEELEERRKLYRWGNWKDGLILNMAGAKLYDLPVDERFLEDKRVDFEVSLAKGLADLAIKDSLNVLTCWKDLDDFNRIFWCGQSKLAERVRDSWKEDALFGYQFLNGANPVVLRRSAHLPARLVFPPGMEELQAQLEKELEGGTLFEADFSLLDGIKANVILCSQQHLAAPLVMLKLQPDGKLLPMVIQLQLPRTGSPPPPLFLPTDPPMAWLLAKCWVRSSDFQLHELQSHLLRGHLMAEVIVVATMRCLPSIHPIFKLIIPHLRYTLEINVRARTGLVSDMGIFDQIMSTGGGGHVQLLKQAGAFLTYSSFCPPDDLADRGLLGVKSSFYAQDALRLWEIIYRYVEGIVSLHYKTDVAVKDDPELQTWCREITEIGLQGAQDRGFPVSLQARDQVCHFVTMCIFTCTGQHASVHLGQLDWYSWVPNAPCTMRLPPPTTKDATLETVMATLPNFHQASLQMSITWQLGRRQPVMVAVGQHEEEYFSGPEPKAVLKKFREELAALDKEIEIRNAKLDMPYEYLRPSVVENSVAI

s15-LOX-1 = target: T2, s15-LOX-1 (Glycine max, UniProt P08170); assay: Lipoxygenase UV-Vis-based IC50 assay, s15-LOX-1; type: biochemical, soybean
T2 sequence (P08170 1-839): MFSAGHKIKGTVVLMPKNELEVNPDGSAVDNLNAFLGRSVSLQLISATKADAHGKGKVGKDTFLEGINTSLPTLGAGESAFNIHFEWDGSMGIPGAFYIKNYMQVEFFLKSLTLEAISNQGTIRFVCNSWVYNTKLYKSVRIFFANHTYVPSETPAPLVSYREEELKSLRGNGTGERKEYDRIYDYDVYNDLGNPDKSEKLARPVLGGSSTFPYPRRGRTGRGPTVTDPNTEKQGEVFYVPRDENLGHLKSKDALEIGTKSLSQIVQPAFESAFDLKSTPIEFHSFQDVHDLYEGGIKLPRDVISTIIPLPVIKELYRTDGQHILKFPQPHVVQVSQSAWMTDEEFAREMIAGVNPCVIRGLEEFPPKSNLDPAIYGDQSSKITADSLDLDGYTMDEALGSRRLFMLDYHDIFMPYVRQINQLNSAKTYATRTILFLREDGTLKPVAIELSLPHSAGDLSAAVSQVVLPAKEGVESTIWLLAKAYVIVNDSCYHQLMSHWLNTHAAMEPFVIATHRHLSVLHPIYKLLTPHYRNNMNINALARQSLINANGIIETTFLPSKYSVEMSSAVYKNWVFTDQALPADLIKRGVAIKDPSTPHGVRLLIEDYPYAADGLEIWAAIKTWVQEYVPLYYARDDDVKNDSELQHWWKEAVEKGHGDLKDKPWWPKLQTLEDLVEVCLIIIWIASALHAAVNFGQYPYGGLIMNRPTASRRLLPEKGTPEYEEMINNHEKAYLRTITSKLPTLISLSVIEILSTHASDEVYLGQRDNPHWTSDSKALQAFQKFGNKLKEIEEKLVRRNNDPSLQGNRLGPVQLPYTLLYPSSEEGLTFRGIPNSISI

h12-LOX [2] = target: T3, h12-LOX (Homo sapiens, UniProt P18054); assay: Oxo-lipid substrate activity, h12-LOX; type: biochemical
T3 sequence (P18054 1-663): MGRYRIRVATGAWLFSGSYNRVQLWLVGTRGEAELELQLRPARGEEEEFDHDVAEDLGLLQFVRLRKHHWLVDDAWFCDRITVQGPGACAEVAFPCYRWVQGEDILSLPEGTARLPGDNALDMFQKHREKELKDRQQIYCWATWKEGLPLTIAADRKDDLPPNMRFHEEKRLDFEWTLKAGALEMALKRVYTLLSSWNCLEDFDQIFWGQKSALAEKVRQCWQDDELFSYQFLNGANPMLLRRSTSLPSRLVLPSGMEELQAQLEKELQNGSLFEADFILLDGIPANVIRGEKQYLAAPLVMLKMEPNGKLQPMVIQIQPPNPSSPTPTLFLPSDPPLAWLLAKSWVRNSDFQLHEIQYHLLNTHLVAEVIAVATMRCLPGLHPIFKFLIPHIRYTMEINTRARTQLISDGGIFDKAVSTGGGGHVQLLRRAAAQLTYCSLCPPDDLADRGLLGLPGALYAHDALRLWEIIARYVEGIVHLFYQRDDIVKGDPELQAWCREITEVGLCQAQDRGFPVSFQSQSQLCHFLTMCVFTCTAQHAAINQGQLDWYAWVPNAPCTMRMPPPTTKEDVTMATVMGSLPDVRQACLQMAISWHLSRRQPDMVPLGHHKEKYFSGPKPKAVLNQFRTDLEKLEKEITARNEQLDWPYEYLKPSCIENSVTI

h5-LOX = target: T4, h5-LOX (Homo sapiens, UniProt P09917); assay: Oxo-lipid substrate activity, h5-LOX; type: biochemical; conditions: IC50 assay conditions, 10 μM oxo-lipid, UV-Vis 234/280 nm, LC-MS
T4 sequence (P09917 1-674): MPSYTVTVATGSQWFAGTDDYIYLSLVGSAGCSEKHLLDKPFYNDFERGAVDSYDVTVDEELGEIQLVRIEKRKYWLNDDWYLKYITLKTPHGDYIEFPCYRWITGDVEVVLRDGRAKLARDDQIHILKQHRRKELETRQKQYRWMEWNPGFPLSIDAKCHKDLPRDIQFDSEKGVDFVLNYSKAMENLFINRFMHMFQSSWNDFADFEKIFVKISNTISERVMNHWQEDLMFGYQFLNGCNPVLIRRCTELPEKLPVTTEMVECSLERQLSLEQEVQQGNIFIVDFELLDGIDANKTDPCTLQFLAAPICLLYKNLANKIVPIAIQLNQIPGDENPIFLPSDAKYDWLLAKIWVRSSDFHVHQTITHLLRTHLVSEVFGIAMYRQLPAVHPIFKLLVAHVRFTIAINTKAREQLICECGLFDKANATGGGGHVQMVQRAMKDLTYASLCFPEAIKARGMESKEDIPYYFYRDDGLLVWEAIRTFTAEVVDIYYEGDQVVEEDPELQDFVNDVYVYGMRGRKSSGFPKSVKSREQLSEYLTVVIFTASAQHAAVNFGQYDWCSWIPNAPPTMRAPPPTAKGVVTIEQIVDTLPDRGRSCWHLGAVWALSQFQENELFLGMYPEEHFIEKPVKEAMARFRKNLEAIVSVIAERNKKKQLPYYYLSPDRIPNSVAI

cytosolic calcium levels = conditions: cited from earlier work
h15-LOX-1 [3] = target: T1, h15-LOX-1; assay: Incubation activity assay; type: biochemical; conditions: time incubation experiments
LOX isozymes = assay: Lipoxygenase UV-Vis-based IC50 assay, summary over LOX isozymes; type: biochemical
h12-LOX [4] = target: T3, h12-LOX; assay: Steady-state inhibition kinetics, h12-LOX; type: biochemical; conditions: for Ki: 0.4–10 μM AA, 25 mM HEPES pH 8.0, 0.01% Triton X-100, Dixon plot and replot
Procedure, shortened: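 Enzyme added to start the reaction in a stirred cuvette containing 0.4–10 μM arachidonic acid, 25 mM HEPES (pH 8.0) and 0.01% Triton X-100. 12-HpETE formation followed at 234 nm (ε = 25,000 M−1cm−1) across substrate and inhibitor concentrations, with Dixon series at 0.6, 1, 3 and 9 μM AA. Dixon plot and slope-vs-[inhibitor] replot give Kic (dissociation from enzyme) and Kiu (from enzyme–substrate complex).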

[5] = IC50 assay conditions, 10 μM oxo-lipid, UV-Vis 234/280 nm
[6] = IC50 assay conditions, 10 μM oxo-lipid, UV-Vis 234/280 nm, LC-MS
[7] = incubation conditions, 10 μM, on ice 15 minutes, HPLC and LC-MS

IC50 (s15-LOX-1) [µM] | mode of inhibition (time dependence) (h15-LOX-1 [3]) | IC50 (LOX isozymes; read-out: IC50 against the other LOX isozymes, LOX isozymes other than h12-LOX) [µM] | Ki (h12-LOX [4]; Kic) [nM] | Ki (h12-LOX [4]; Kiu) [nM] | substrate activity (h15-LOX-1 [1]; [7]) | substrate activity (h12-LOX [2]; [7]) | SMILES | substrate activity (h15-LOX-1 [1]; [5]) | substrate activity (h12-LOX [2]; [6]) | substrate activity (h5-LOX) | concentration with calcium effects (as low as) (cytosolic calcium levels) [nM] | concentration with effects on cytosolic calcium levels (cytosolic calcium levels) [µM] | IC50 (LOX isozymes; read-out: IC50 for all LOXs, all LOXs studied) [µM] | mode of inhibition (steady state) (h12-LOX [4]; steady state inhibition kinetics)
> 100 | – | – | – | – | – | – | CCCCC/C=C\C/C=C\C/C=C\C=C\C(=O)CCCC(=O)O [5-oxo-ETE, 5-oxo-6,8,11,14-(E,Z,Z,Z)-eicosatetraenoic acid] | no change of absorbance at 234 nm or 280 nm | no change of absorbance at 234 nm or 280 nm | no change of absorbance at 234 nm or 280 nm | – | – | – | –
> 100 | irreversible inhibition | – | – | – | – | – | CCCCC/C=C\CC(=O)/C=C/C=C\C/C=C\CCCC(=O)O [12-oxo-ETE, 12-oxo-5,8,10,14-(Z,Z,E,Z)-eicosatetraenoic acid] | no change of absorbance at 234 nm or 280 nm | – | no change of absorbance at 234 nm or 280 nm | 10 | 10 | – | –
– | – | > 25 | 87 ± 8 | 2100 ± 800 | not a substrate | not a substrate | CCCCCC(=O)/C=C/C=C\C/C=C\C/C=C\CCCC(=O)O [15-oxo-ETE, 15-oxo-5,8,11,13-(Z,Z,Z,E)-eicosatetraenoic acid] | – | not a substrate | multiple oxidation products were formed | – | – | – | mixed inhibitor; also recorded: mixed inhibition

SMILES | IC50 (s15-LOX-1) [µM] | mode of inhibition (time dependence) (h15-LOX-1 [3]) | IC50 (LOX isozymes; read-out: IC50 against the other LOX isozymes, LOX isozymes other than h12-LOX) [µM] | Ki (h12-LOX [4]; Kic) [nM] | Ki (h12-LOX [4]; Kiu) [nM] | substrate activity (h15-LOX-1 [1]; [7]) | substrate activity (h12-LOX [2]; [7]) | substrate activity (h15-LOX-1 [1]; [5]) | substrate activity (h12-LOX [2]; [6]) | substrate activity (h5-LOX) | concentration with calcium effects (as low as) (cytosolic calcium levels) [nM] | concentration with effects on cytosolic calcium levels (cytosolic calcium levels) [µM] | IC50 (LOX isozymes; read-out: IC50 for all LOXs, all LOXs studied) [µM] | mode of inhibition (steady state) (h12-LOX [4]; steady state inhibition kinetics)
CCCCCC(=O)/C=C/C=C\CCCCCCCC(=O)O [13-oxo-ODE, 13-oxo-9,11-(Z,E)-octadecadienoic acid] | > 100 | – | – | – | – | – | – | – | – | – | – | – | > 100 | –
